ChEMBL document CHEMBL1275565, “Minimal effects of ritonavir and efavirenz on the pharmacokinetics of raltegravir” (Antimicrob Agents Chemother, 2008)

How the values were obtained:
Type in all cases: ADME, organism-based
[1] = Cmax in HIV-negative human at 400 mg, po administered as single dose; parameters: dose 400 mg, route oral; settings: in vivo
Summary of the method: (§1)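 Period 1 of two crossover studies in healthy male volunteers: single 400 mg oral raltegravir alone. Plasma sampled 0–72 h postdose and assayed by validated reverse-phase HPLC-MS/MS (LLOQ 2 ng/ml, linear to 1,000 ng/ml), converted to nM (MW 444.4). Cmax by inspection; C12h from the nominal 12 h sample; AUC0–∞ by linear/log trapezoidal plus extrapolation from the last concentration/β.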

[2] = AUC (0 to infinity) in HIV-negative human at 400 mg, po administered as single dose; parameters: dose 400 mg, time infinity, route oral; settings: plasma; summary of the method: as §1
[3] = Trough plasma concentration at 12 hrs in HIV-negative human at 400 mg, po administered as single dose; settings: read-out: Cmin; summary of the method: as §1
[4] = Terminal half life in HIV-negative human at 400 mg, po administered as single dose followed by 4 days wash out period followed by efavirenz dosing at 600 mg, po bid for 14 days coadministered with compound at 400 mg, po on day 12; settings: in vivo, in the assay text read “po qd for 14 days” for “po bid for 14 days”, read-out: beta t1/2 (converted)
Summary of the method: (§2)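 Healthy male volunteers; plasma raltegravir measured by validated reverse-phase HPLC-MS/MS (LLOQ 2 ng/ml, linear 2 to 1,000 ng/ml) and converted to nM. Each subject's profile was fit to a biexponential model (weighting 1/(predicted concentration)², Gauss-Newton minimization), with α-phase onset set by inspection. Phase t1/2 = ln(2)/α or β. Median differences were estimated by Hodges-Lehman with 90% CI.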

[5] = Primary phase half life in HIV-negative human at 400 mg, po administered as single dose followed by 4 days wash out period followed by efavirenz dosing at 600 mg, po bid for 14 days coadministered with compound at 400 mg, po on day 12; settings: in vivo, in the assay text read “po qd for 14 days” for “po bid for 14 days”, read-out: alphat1/2 (converted); summary of the method: as §2
[6] = Cmax in HIV-negative human at 400 mg, po administered as single dose followed by 4 days wash out period followed by efavirenz dosing at 600 mg, po bid for 14 days coadministered with compound at 400 mg, po on day 12; parameters: dose 400 mg, route oral; settings: in vivo, in the assay text read “po qd for 14 days” for “po bid for 14 days”
Summary of the method: (§3)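 Efavirenz 600 mg orally once daily at bedtime for 14 days, with a single 400 mg oral raltegravir (double-blind vs placebo) alongside on day 12. Healthy males, all doses taken fasted. Plasma sampled at 0–72 h postdose as in the ritonavir study, but at 36 h instead of 32 h, and quantified by HPLC-MS/MS. Cmax by inspection; C12h at nominal 12 h; AUC0–∞ by linear/log trapezoidal plus extrapolation.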

[7] = AUC (0 to infinity) in HIV-negative human at 400 mg, po administered as single dose followed by 4 days wash out period followed by efavirenz dosing at 600 mg, po bid for 14 days coadministered with compound at 400 mg, po on day 12; parameters: dose 400 mg, route oral, time infinity; settings: plasma, in the assay text read “po qd for 14 days” for “po bid for 14 days”; summary of the method: as §3
[8] = Trough plasma concentration at 12 hrs in HIV-negative human at 400 mg, po administered as single dose followed by 4 days wash out period followed by efavirenz dosing at 600 mg, po bid for 14 days coadministered with compound at 400 mg, po on day 12; settings: in the assay text read “po qd for 14 days” for “po bid for 14 days”, read-out: Cmin; summary of the method: as §3
[9] = Terminal half life in HIV-negative human at 400 mg, po administered as single dose followed by 4 days wash out period followed by ritonavir dosing at 100 mg, po bid for 16 days coadministered with compound at 400 mg, po on day 14; settings: in vivo, read-out: beta t1/2 (converted); summary of the method: as §2
[10] = Primary phase half life in HIV-negative human at 400 mg, po administered as single dose followed by 4 days wash out period followed by ritonavir dosing at 100 mg, po bid for 16 days coadministered with compound at 400 mg, po on day 14; settings: in vivo, read-out: alphat1/2 (converted); summary of the method: as §2
[11] = Tmax in HIV-negative human at 400 mg, po administered as single dose followed by 4 days wash out period followed by […] coadministered with compound at 400 mg, po on day 14; settings: in vivo
[12] = Cmax in HIV-negative human at 400 mg, po administered as single dose followed by 4 days wash out period followed by […] coadministered with compound at 400 mg, po on day 14; parameters: dose 400 mg, route oral; settings: in vivo
[13] = AUC (0 to infinity) in HIV-negative human at 400 mg, po administered as single dose followed by 4 days wash out period followed by […] coadministered with compound at 400 mg, po on day 14; parameters: dose 400 mg, time infinity, route oral; settings: plasma
[14] = Trough plasma concentration at 12 hrs in HIV-negative human at 400 mg, po administered as single dose followed by 4 days wash out period followed by ritonavir dosing at 100 mg, po bid […] coadministered with compound at 400 mg, po on day 14; settings: read-out: Cmin
Summary of the method: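 In healthy young males, ritonavir 100 mg twice daily for 14 days, with a single 400 mg oral raltegravir (double-blind vs placebo) given with the morning dose on day 14. All doses followed a moderate-fat meal. Cmax and Tmax by inspection at nominal times; C12h from the 12 h sample; AUC0–∞ by trapezoidal sum plus extrapolation.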

[15] = Terminal half life in HIV-negative human at 400 mg, po administered as single dose; settings: in vivo, read-out: beta t1/2 (converted); summary of the method: as §2
[16] = Primary phase half life in HIV-negative human at 400 mg, po administered as single dose; settings: in vivo, read-out: alphat1/2 (converted); summary of the method: as §2

Cmax [1]: 9.57 µM
AUC(0-inf) [2]: 22.9 µM·h
concentration at 12 h [3]: 0.0771 µM
half-life [4]: 9.1 h
half-life [5]: 0.95 h
Cmax [6]: 6.45 µM
AUC(0-inf) [7]: 18.1 µM·h
concentration at 12 h [8]: 0.0625 µM
half-life [9]: 10 h
half-life [10]: 0.97 h
Tmax [11]: 2 h
Cmax [12]: 7.23 µM
AUC(0-inf) [13]: 19.3 µM·h
concentration at 12 h [14]: 0.0765 µM
half-life [15]: 10.8 h
half-life [16]: 0.98 h
Compound: Cc1nnc(C(=O)NC(C)(C)c2nc(C(=O)NCc3ccc(F)cc3)c(O)c(=O)n2C)o1 [RALTEGRAVIR]
